Results as given in publication PMC3846294 (Chemical research in toxicology, 2013).
Read-outs that look alike come from different tables or passages of the source.

Tests used:
hSULT2A1 [1] = molecular target: T1, hSULT2A1 (Homo sapiens, UniProt Q06520); test: Binding of PAP to quinone-pretreated hSULT2A1; settings: in the absence of DHEA; pretreatment with 10 μM quinone
T1 sequence (Q06520 1-285): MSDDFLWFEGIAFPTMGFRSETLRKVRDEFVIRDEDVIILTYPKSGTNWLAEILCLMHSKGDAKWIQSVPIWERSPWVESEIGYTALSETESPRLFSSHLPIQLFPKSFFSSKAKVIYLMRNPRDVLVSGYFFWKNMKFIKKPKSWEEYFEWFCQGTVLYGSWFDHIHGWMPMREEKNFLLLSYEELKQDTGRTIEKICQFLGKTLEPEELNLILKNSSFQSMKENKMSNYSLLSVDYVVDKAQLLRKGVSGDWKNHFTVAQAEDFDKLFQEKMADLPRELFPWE
In short: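 Purified recombinant hSULT2A1 was expressed in E. coli BL21(DE3) and pretreated with test compound for 1 h at 25 °C. It was then placed at 15 nM final (dimer) in 0.25 M potassium phosphate, pH 7.4, without DHEA, 20 min before titration. PAP was added to 0.5–300 μM final at 37 °C. Intrinsic fluorescence (ex 290/em 347 nm) was read 10 s after each addition, dilution-corrected, in duplicate. Dissociation constants were derived.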

hSULT2A1 [2] = molecular target: T1, hSULT2A1; test: Structural modification of hSULT2A1 by quinones, proteolytic digestion and LC/MS; settings: 15 μM hSULT2A1 with 250 μM quinone, 1 h, pH 8.0, 25 °C
In short: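 Recombinant hSULT2A1 was expressed in E. coli BL21(DE3), purified, and desalted of DTT into 50 mM Tris-HCl pH 8.0. 15 μg enzyme was reacted with quinone (17:1 molar ratio), then alkylated with 45 mM final 4-vinylpyridine for 1 h. Digestion used 0.6 μg trypsin with 10% v/v acetonitrile at 37 °C for 16 h, plus 1 μg Glu-C where needed. Peptides were analysed by LC/MS.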

hSULT2A1 [3] = molecular target: T1, hSULT2A1; assay type: biochemical; settings: 100-fold dilution, 0.5 μM DHEA (Figure 4)
In short: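 E. coli-expressed, purified hSULT2A1 was preincubated with test compound for 1 h at 25 °C, then diluted 100-fold into a standard assay containing 0.5 μM 3H-DHEA. The mixture was prewarmed at 37 °C for 2 min, and the reaction was started with 30 ng of enzyme. It ran for 3 or 4 min at 37 °C to keep initial velocity. Runs were in triplicate, mean ± SD, compared with untreated enzyme by paired two-tailed t test (p < 0.05).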

| Compound | Binding of PAP to the pretreated enzyme (hSULT2A1 [1]) | Protein adducts at cysteines of hSULT2A1 (hSULT2A1 [2]) | Catalytic activity of hSULT2A1 following preincubation with PBQ (hSULT2A1 [3]; PBQ 0.5 μM or 1.0 μM) | Catalytic activity of hSULT2A1 following preincubation with PBQ (hSULT2A1 [3]; PBQ 5.0 μM or higher) |
| --- | --- | --- | --- | --- |
| O=C1C=CC(=O)C(c2ccccc2Cl)=C1 [2′-Cl-BQ, 2′-chlorophenyl-2,5-benzoquinone] | no detectable binding of PAP | protein adducts were observed at Cys55 and Cys199 |  |  |
| O=C1C=CC(=O)C(c2ccccc2)=C1 [PBQ, phenyl-2,5-benzoquinone] |  | protein adducts were observed at Cys55 and Cys199 | increase in the catalytic activity | decreases in catalytic activity |
| O=C1C=C(Cl)C(=O)C(c2ccc(Cl)cc2)=C1Cl [3,6,4′-triCl-BQ, 4′-chlorophenyl-3,6-dichloro-2,5-benzoquinone] |  | a dichlorinated adduct was found in the digested peptides containing Cys55 and Cys199 |  |  |
| 4′-chlorophenyl-2,5-benzoquinone [4′-Cl-BQ] | no detectable binding of PAP | protein adducts were observed at Cys55 and Cys199 |  |  |
